Values after ≈ are worked out from the molar mass of the structure shown. Active and inactive are the calls of the source. No cut-off for these calls is given here.
Columns and labels:
[1] = Selectivity index, ratio of IC50 for human HeLa cells to MIC for clindamycin/erythromycin/spectinomycin-resistant mec-positive Staphylococcus aureus NRS70; format: toxicity
Outline: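 HeLa cytotoxicity by XTT assay in triplicate, IC50 by nonlinear regression; ratio IC50 over broth microdilution MIC against NRS70.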

Staphylococcus aureus [2] = assay: Antibacterial activity against Staphylococcus aureus ATCC 29213 measured after 16 to 20 hrs in presence of bovine serum albumin by microdilution method; format: functional
Outline: (§1)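 S. aureus ATCC29213 MIC was run by CLSI microdilution in cation-adjusted Mueller–Hinton broth plus 2% NaCl, with and without 0.5% bovine serum albumin. Compounds were two-fold serially diluted in triplicate, inoculum was 5 × 10^5 CFU/mL, and plates were incubated at 37 °C for 16–20 h. The endpoint was the lowest concentration with no visible growth.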

HeLa = assay: Cytotoxicity against human HeLa cells assessed as reduction in cell viability measured after 16 hrs by XTT assay; format: cell-based
Outline: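 HeLa cells (ATCC CCL-2), run in triplicate. Viability was read by XTT, and IC50 was obtained by nonlinear regression.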

Staphylococcus aureus [3] = assay: Antibacterial activity against multi-drug resistant mecA-positive Staphylococcus aureus NRS119 measured after 16 to 20 hrs by microdilution method; format: functional
Outline: (§2)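 CLSI broth microdilution; two-fold serial compound dilutions in triplicate in cation-adjusted Mueller–Hinton broth with 2% NaCl, inoculum 5 × 10^5 CFU/mL; 37 °C for 16–20 h; MIC = lowest concentration with no visible growth.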

Staphylococcus aureus [4] = assay: Antibacterial activity against Staphylococcus aureus ATCC 29213 measured after 16 to 20 hrs by microdilution method; format: functional
Outline: (§3)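 CLSI broth microdilution: two-fold serial dilutions in triplicate in cation-adjusted Mueller–Hinton broth with 2% NaCl, inoculum 5 × 10^5 CFU/mL, incubated at 37 °C for 16–20 h. MIC is the lowest concentration preventing visible growth.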

[5] = Protein binding in human plasma at 10 uM measured after 6 hrs UV-UPLC based rapid equilibrium dialysis method; format: ADME, cell-free
Outline: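 Rapid equilibrium dialysis: human plasma was cleared by centrifugation and spiked from a 1 mM DMSO stock to a final 10 μM, against 0.1 M PBS pH 7.4. Dialysis ran 6 h at 37 °C with orbital shaking. Buffer (free) and plasma (total) aliquots were mixed with internal standard in acetonitrile and measured by UPLC-UV at 285 nm. B% = (Cp−Cf)/Cp×100.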

Staphylococcus aureus [6] = assay: Antibacterial activity against multi-drug resistant mecA-positive Staphylococcus aureus ATCC 27660 measured after 16 to 20 hrs by microdilution method; format: functional; outline: as §2
Staphylococcus aureus [7] = assay: Selectivity ratio of MIC for Staphylococcus aureus ATCC 29213 in presence of bovine serum albumin to MIC for Staphylococcus aureus ATCC 29213 in absence of bovine serum albumin; format: functional; outline: as §1
Staphylococcus aureus [8] = assay: Antibacterial activity against multi-drug resistant mec-positive Staphylococcus aureus USA300 measured after 16 to 20 hrs by microdilution method; format: functional; outline: as §2
Staphylococcus aureus [9] = assay: Antibacterial activity against clindamycin/erythromycin/spectinomycin-resistant mec-positive Staphylococcus aureus NRS70 measured after 16 to 20 hrs by microdilution method; format: functional; outline: as §2
[10] = Clearance in ICR mouse at 5 mg/kg, iv by UV-UPLC analysis; format: ADME, organism-based; details: in vivo
Outline: (§4)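 Female ICR mice, 6–8 weeks old, 20–25 g. Each received 50 μL by tail-vein injection (5 or 10 mg/kg) of a filter-sterilized 2 or 4 mg/mL solution in 20% DMSO/10% Tween-80/70% water. Terminal blood was collected and plasma harvested by centrifugation. Plasma was precipitated with acetonitrile containing internal standard, and the supernatant was analyzed by C18 UPLC with UV detection at 285 nm.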

[11] = AUC (0 to last) in ICR mouse at 5 mg/kg, iv by UV-UPLC analysis; format: ADME, organism-based; set-up: dose 5 mg/kg, route intravenous, time 0 - last; details: in vivo; outline: as §4
[12] = Clearance in ICR mouse at 5 mg/kg, iv by UV-UPLC analysis relative to hepatic blood flow; format: ADME, organism-based; details: in vivo; outline: as §4
[13] = Solubility of the compound in water; format: physicochemical; details: buffer
Bacillus cereus = assay: Antibacterial activity against Bacillus cereus ATCC 13061 measured after 16 to 20 hrs by microdilution method; format: functional; outline: as §3
[14] = Volume of distribution in ICR mouse at 10 mg/kg, iv by UV-UPLC analysis; format: ADME, organism-based; details: in vivo; outline: as §4
[15] = Elimination half life in ICR mouse at 10 mg/kg, po administered via gavage by UV-UPLC analysis; format: ADME, organism-based; details: in vivo, read-out: beta t1/2 (converted)
Staphylococcus aureus [16] = assay: Bactericidal activity against methicillin resistant Staphylococcus aureus NRS70 infected in ICR mouse model of neutropenic thigh infection assessed as log reduction in bacterial count in thigh at 20 mg/kg, sc administered at 8 hrs interval for 3 times starting from 1 hr post infection and measured 24 hrs post infection; format: functional
Outline: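 Female ICR mice (6–8 weeks, 20–25 g) made neutropenic with cyclophosphamide 200 mg/kg ip at 4 and 1 days pre-infection; 0.1 mL NRS70 at 1 × 10^6 CFU/mL in brain heart infusion injected into right thigh; drug in 10% DMSO/90% water sc every 8 h ×3 from 1 h post-infection; thigh CFU counted at 24 h; n = 8/group; mean ± SEM, one-way ANOVA with Tukey test.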

[17] = Elimination half life in ICR mouse at 10 mg/kg, iv by UV-UPLC analysis; format: ADME, organism-based; details: ICR, in vivo, read-out: beta t1/2; outline: as §4
[18] = molecular target: T1, MecA (Staphylococcus aureus) (UniProt Q7DHH4); assay: (§5) Binding affinity to PBP2a in clindamycin/erythromycin/spectinomycin-resistant mec-positive Staphylococcus aureus NRS70 assessed potentiation of piperacillin and tazobactam-induced bactericidal activity by measuring log reduction in bacterial count at 0.5 times MIC measured after 12 hrs by time-kill assay
T1 sequence (whole entry): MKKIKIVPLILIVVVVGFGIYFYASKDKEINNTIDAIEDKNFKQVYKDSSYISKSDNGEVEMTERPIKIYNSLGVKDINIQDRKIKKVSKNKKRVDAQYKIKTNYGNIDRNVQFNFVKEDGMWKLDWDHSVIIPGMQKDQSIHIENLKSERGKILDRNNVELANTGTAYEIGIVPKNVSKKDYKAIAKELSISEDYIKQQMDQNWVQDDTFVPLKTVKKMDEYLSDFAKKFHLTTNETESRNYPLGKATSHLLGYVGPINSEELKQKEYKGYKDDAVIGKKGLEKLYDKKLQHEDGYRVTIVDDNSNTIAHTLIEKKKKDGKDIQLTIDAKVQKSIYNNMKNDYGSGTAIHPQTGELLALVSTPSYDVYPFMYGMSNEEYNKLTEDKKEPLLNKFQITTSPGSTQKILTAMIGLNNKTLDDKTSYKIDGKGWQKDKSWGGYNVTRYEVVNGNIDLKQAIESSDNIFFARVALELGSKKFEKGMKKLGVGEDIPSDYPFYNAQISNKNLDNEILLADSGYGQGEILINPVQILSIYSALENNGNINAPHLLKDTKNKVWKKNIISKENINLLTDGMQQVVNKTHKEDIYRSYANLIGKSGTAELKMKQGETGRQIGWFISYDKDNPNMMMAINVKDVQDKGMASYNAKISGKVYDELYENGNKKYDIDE

[19] = test system: Staphylococcus epidermidis; assay: Antibacterial activity against Staphylococcus epidermidis ATCC 35547 measured after 16 to 20 hrs by microdilution method; format: functional; outline: as §2
Enterococcus faecalis = assay: Antibacterial activity against Enterococcus faecalis ATCC 29212 measured after 16 to 20 hrs by microdilution method; format: functional; outline: as §3
[20] = molecular target: T1, MecA (Staphylococcus aureus); assay: as §5, with “measuring” for “measuring log”, “24” for “12”
Clostridioides difficile = assay: Antibacterial activity against Clostridium difficile ATCC 43255 measured after 16 to 20 hrs by microdilution method; format: functional
Staphylococcus aureus [21] = assay: Bacteriostatic activity against clindamycin/erythromycin/spectinomycin-resistant mec-positive Staphylococcus aureus NRS70 assessed as log reduction in bacterial count at 0.5 to 16 times MIC by time-kill assay; format: functional
Bacillus licheniformis = assay: Antibacterial activity against Bacillus licheniformis ATCC 12759 measured after 16 to 20 hrs by microdilution method; format: functional; outline: as §3
Streptococcus pneumoniae = assay: Antibacterial activity against Streptococcus pneumoniae ATCC 49619 measured after 16 to 20 hrs by microdilution method; format: functional; outline: as §3

Row | SMILES | selectivity ratio [1] | MIC (Staphylococcus aureus [2]) [µg/mL] | IC50 (HeLa) [µg/mL] | MIC (Staphylococcus aureus [3]) [µg/mL] | MIC (Staphylococcus aureus [4]) [µg/mL] | PPB [5] [%] | MIC (Staphylococcus aureus [6]) [µg/mL] | MIC (Staphylococcus aureus [8]) [µg/mL] | MIC (Staphylococcus aureus [9]) [µg/mL] | also measured
1 | O=C(O)c1cccc(-n2c(CCc3ccc(F)cc3)nc3ccccc3c2=O)c1 | 40 | 8 | 79 (≈ 203 µM) | 4 (≈ 10.3 µM) | 2 (≈ 5.15 µM) | > 99.9 | 4 (≈ 10.3 µM) | 1 (≈ 2.57 µM) | – | selectivity ratio (Staphylococcus aureus [7]): <=4
2 | N#Cc1ccc(/C=C/c2nc3ccccc3c(=O)n2-c2cc(C(=O)O)ccc2Cl)cc1 | > 64 | 16 | > 128 | 2 (≈ 4.67 µM) | 2 (≈ 4.67 µM) | > 99.9 | 2 (≈ 4.67 µM) | 1 (≈ 2.34 µM) | 2 (≈ 4.67 µM) | –
3 | C#Cc1ccc(/C=C/c2nc3ccccc3c(=O)n2-c2cccc(S(N)(=O)=O)c2)cc1 | 1020 | 0.5 | 61 (≈ 143 µM) | 0.06 (≈ 0.14 µM) | – | 98.2 | – | – | – | clearance [10]: 28.2 mL/min/kg; AUC(0-t) [11]: 2970 ng·h/mL; CL [12]: > 10%
4 | N#Cc1ccc(/C=C/c2nc3ccccc3c(=O)n2-c2ccccc2O)cc1 | 667 | 0.125 | 40 (≈ 109 µM) | – | 0.015 (≈ 0.0411 µM) | 98.1 | 0.25 (≈ 0.684 µM) | 0.03 (≈ 0.0821 µM) | 0.06 (≈ 0.164 µM) | solubility [13]: Insoluble
5 | N#Cc1ccc(/C=C/c2nc3ccccc3c(=O)n2-c2cccc(NC(=O)C(F)(F)F)c2)cc1 | > 2130 | 32 | > 128 | 1 (≈ 2.17 µM) | 2 (≈ 4.34 µM) | > 99.9 | 0.06 (≈ 0.13 µM) | 0.06 (≈ 0.13 µM) | 0.06 (≈ 0.13 µM) | –
6 | CS(=O)(=O)Nc1cccc(-n2c(NCc3ccc(C#N)cc3)nc3ccccc3c2=O)c1 | 248 | 1 | 62 (≈ 139 µM) | 0.25 (≈ 0.561 µM) | 0.125 (≈ 0.281 µM) | > 99.9 | 0.125 (≈ 0.281 µM) | 0.25 (≈ 0.561 µM) | 0.25 (≈ 0.561 µM) | –
7 | Cc1ccc(C(=O)O)cc1-n1c(/C=C/c2ccc(C#N)cc2)nc2ccccc2c1=O | 15 | 16 | 60 (≈ 147 µM) | 4 (≈ 9.82 µM) | 2 (≈ 4.91 µM) | > 99.9 | 4 (≈ 9.82 µM) | 1 (≈ 2.45 µM) | 4 (≈ 9.82 µM) | –
8 | N#Cc1ccc(/C=C/c2nc3ccccc3c(=O)n2-c2cccc(C(=O)O)c2)cc1 | – | 8 | 173 (≈ 440 µM) | 1 (≈ 2.54 µM) | 2 (≈ 5.08 µM) | – | 2 (≈ 5.08 µM) | 0.5 (≈ 1.27 µM) | 2 (≈ 5.08 µM) | MIC (Bacillus cereus): > 128 µg/mL; Vd [14]: 0.3 L/kg; half-life [15]: > 20 h; log(activity) (Staphylococcus aureus [16]): 0.67; half-life [17]: > 20 h; log(activity) [18]: > 3; MIC [19]: 1 µg/mL (≈ 2.54 µM); MIC (Enterococcus faecalis): > 128 µg/mL; selectivity ratio (Staphylococcus aureus [7]): <=4; Activity [20]: inactive; MIC (Clostridioides difficile): 128 µg/mL (≈ 325 µM); log(activity) (Staphylococcus aureus [21]): <3; MIC (Bacillus licheniformis): > 128 µg/mL; MIC (Streptococcus pneumoniae): 16 µg/mL (≈ 40.7 µM)
